Screens: PubChem, several laboratories
This is a sample that favours compounds with a hit; in the whole collection about 2.9% have one here.
NALP3 yeast inh: NALP3 inflammasome inhibitors in reconstituted yeast, primary screen, luminescence, uHTS; Yeast reconstituted NLRP3/ASC/caspase-1, beta-gal luminescence, 24 h; hit rate 0.39% among 330,000; inhibition, % at 10 µM;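 active = inhibition of 50% or more; inactive = inhibition below 50%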;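 also: plate controls were induced DMSO wells for no effect and uninduced yeast grown without galactose for full effect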
IMP-1 inh: IMP-1 metallo-beta-lactamase inhibitors, primary screen, biochemical, epi-absorbance readout, Pseudomonas aeruginosa enzyme; inhibition, % at 5.6 µM; purified IMP-1, nitrocefin hydrolysis, epi-absorbance fluorescence; AID 1556, 2009; hit rate 0.45% among 290,000; metallo-beta-lactamase IMP-1 (Pseudomonas aeruginosa);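 active = inhibition above the mean plus 3 SD of all compounds in the same screening run, cut at about 4.5% in these data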;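 also: 0% = IMP-1 with DMSO and 100% = DMSO wells lacking enzyme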
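System: Purified recombinant IMP-1 metallo-beta-lactamase enzyme | Measured by: Fluorescence quenching readout, ex 480/em 530 nm | Replication: Singlicate | Incubation: 15 min preincubation plus 25 min reaction at 25 °C | Evaluation: Percent inhibition from optical density relative to buffer-blank wells | Benchmarks: DMSO with and without IMP-1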
Mot1-301 SUMO: yeast Mot1-301 growth rescue at high temperature, primary screen, SUMOylation pathway inhibitor project, S. cerevisiae, ATP luminescence, 38.5C; growth rescue, % at 18.8 µM; S. cerevisiae Mot1-301 growth rescue; percent above DMSO median, 100 means doubled; AID 2716, 2010; hit rate 1% among 320,000;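 active = every valid replicate shows activation above 250% relative to neutral control wells; inactive = the rest, any valid replicate at or below 250%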;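 also: OY570 slx delta 5 strain wells were the positive control but not used for scaling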
NALP1 inh: NALP1 inflammasome inhibitors in reconstituted yeast, colorimetric, S. cerevisiae, triplicate retest; AID 2071, 2009; S. cerevisiae NALP1/ASC/caspase-1 growth, X-gal OD620, 72 h; inhibition, % at 10 µM; hit rate 0.61% among 280,000; in the data active = inhibition mostly above about 24%, no sharp cut-off; inactive = mostly below about 32%
VIM-2 inh: VIM-2 metallo-beta-lactamase inhibitors, primary screen, biochemical, epi-absorbance readout, Pseudomonas aeruginosa enzyme; purified VIM-2, nitrocefin hydrolysis, epi-absorbance fluorescence; inhibition, % at 5.6 µM; hit rate 0.89% among 290,000; AID 1527, 2009;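 active = inhibition above the mean of all tested compounds plus 3 SD, cutoff set per screening run, cut at about 7.5% in these data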;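 also: red hydrolysis product quenches plate fluorescence so inhibitors raise well fluorescence; 0% = enzyme with DMSO and 100% = DMSO without enzyme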
PolyA inh: polyadenylation inhibitors in yeast reporter cells, primary screen, luminescence, S. cerevisiae; hit rate 0.02% among 300,000; activity score, % at 12 µM; S. cerevisiae SKY197-pL101 polyadenylation reporter, beta-gal luminescence; efflux-impaired pdr1/pdr3 knockout yeast; score 100 = 6 SD above DMSO;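 active = lowest replicate activity score at least 50, where 100 means six control SD above control mean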;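 also: yeast exposed to compound for 9 h at 30 °C; higher score means more reporter readthrough which indicates perturbed polyadenylation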
* marks the source's active call; other numbers are inactive results; ? = inconclusive; · = not tested or not shown.

SMILES	NALP3 yeast inh	IMP-1 inh	Mot1-301 SUMO	NALP1 inh	VIM-2 inh	PolyA inh
CCC(NS(=O)(=O)c1ccc(C)cc1)C(=O)N1CCN(c2ccccn2)CC1 (stereo not drawn)	3	4.5*	24	-4	-2	-22
O=C(CSC1=NS(=O)(=O)c2ccccc2N1)NCCc1ccccc1	5	·	-4	·	·	0
CCCCCCCC(=O)NNC(=O)Cc1ccccc1	6	-1	9	18	-2	-1
C#CCOCCOCCOCCNc1nc(N2CCN(C(=O)[C@H](CCCCN)n3cc(C(N)COC(=O)C(F)(F)F)nn3)CC2)nc(N2CCN(C(=O)[C@H](CCCCN)n3cc(C(N)CC(C)C)nn3)CC2)n1 (stereo partly drawn)	·	·	·	19	·	·
CCCOc1ccc(N2C(=O)CC(N3CCN(c4ccccc4F)CC3)C2=O)cc1 (stereo not drawn)	25	-2	30	2	-4	19
CC12CCC(=O)N1C(C(=O)NNC(=O)COc1ccccc1F)CS2 (stereo not drawn)	-13	·	-9	·	·	·
COc1ccc(Cl)cc1NC(=O)CN(C)CC(=O)Nc1c(C)n(C)n(-c2ccccc2)c1=O	6	·	281*	·	·	·
O=[N+]([O-])c1cccc(N=NN(CCO)c2cccc([N+](=O)[O-])c2)c1	-7	-3	30	16	-2	-20
CC(C)(c1ccccc1)c1ccc(OCCCNCCO)cc1	26	5.4*	·	10	-2	9
CC(C)c1ccc(S(=O)(=O)Nc2ccc3c(c2)OCO3)cc1	33	·	44	·	·	·
Cc1ccc(NC(=O)CN(C)S(=O)(=O)c2cccc3nsnc23)cc1	-4	-1	10	34	-2	14
O=C(COC(=O)Cc1ccc(S(=O)(=O)N2CCOCC2)s1)NCc1ccc(Cl)cc1	1	-5	·	0	-1	56*
N/N=C/C(=N\Nc1ccc(Cl)cc1)C(=O)c1ccncc1	31	-3	47	·	8.8*	?
CCC(CO)NC(=O)c1ccc(-c2nn(C)c(=O)c3ccccc23)cc1 (stereo not drawn)	-1	-4	-16	-5	3	6
CCCCc1cc(=O)oc2cc(OCC(=O)NCCN3CCOCC3)ccc12	12	-1	7	20	-1	-5
CCCOc1ccc(C(=O)C(CN2CCCC2)c2ccccc2)cc1 (stereo not drawn)	·	-4	-14	60*	-3	-17
Cc1c(NC(=O)Nc2cccc(Cl)c2Cl)c(=O)n(-c2ccccc2)n1C	-1	-2	8	16	-3	-9
CCN(CC)C(=O)CN1C(=O)/C(=C/c2ccccc2)SC1=S	19	-2	-13	·	-1	-11
O=C(Nc1cccc(O)c1)c1ccc(NC(=O)c2cccs2)cc1	-9	-2	318	10	-3	9
C=CCNC(=S)N/N=C(\C)c1ccccn1	21	-3	-2	78*	-3	3
CSc1ccc(/C=C/C(=O)c2ccc(O)cc2)cc1	41	-3	8	59*	-1	4
N#C/C(=N\Nc1cccc([N+](=O)[O-])c1)C(=O)c1ccc(Br)cc1	47	0	-16	-2	0	-24
c1ccc2c(Nc3ccc(N4CCOCC4)cc3)nc(N3CCOCC3)nc2c1	16	-2	-7	17	9.4*	-3
C/C(=N\NC(=O)c1nnn(-c2nonc2N)c1CN1CCOCC1)c1ccc(CC(C)C)cc1	16	-1	-4	9	-1	-13
CCC(C)NS(=O)(=O)c1ccc(OCC(=O)Nc2ccc3c(c2)OCO3)cc1 (stereo not drawn)	-18	-2	2	41*	-1	15
SMILES	NALP3 yeast inh	IMP-1 inh	Mot1-301 SUMO	NALP1 inh	VIM-2 inh	PolyA inh
CN(C)CC#CCCCCCCC#CCN(C)C	-2	-3	996*	18	0	13
CCOC(=O)N1CCc2[nH]c3ccc(C)cc3c2C1	9	-3	87	-2	8.8*	-7
O=C(COc1ccc2c3c(c(=O)oc2c1)CCC3)N1CCCCC1	5	-2	273	8	12*	-5
O=Cc1cc(N=Nc2cccc(C(=O)O)c2)ccc1O	38	13*	2	6	-4	-29
CC1(C(=O)O)Sc2[nH]c(=O)sc2C2c3ccccc3OC(=O)C21 (stereo not drawn)	12	-1	-19	11	-1	6
CCN(CCS(=O)(=O)c1ccc(Cl)cc1)C(=O)Nc1ccc(Cl)cc1	8	0	135	13	1	3
C/C(=N/NC(=O)c1cc2ccccc2cc1O)C1C(=O)c2ccccc2C1=O	13	-1	·	-5	-2	1
CCOC(=O)Cc1csc(NC(=O)c2cc3c(s2)CCCC3)n1	37	-3	-13	0	-5	14
CCOC(=O)N1CCN(C(=O)Cn2ncc3c2-c2ccccc2OC3)CC1	3	-5	357*	29	-4	-6
O=C(CSc1nnc(-c2ccco2)n1-c1ccccc1Cl)Nc1cccc(C(=O)O)c1	18	-3	1	3	-1	11
COCCCn1c(C(=O)NCCN2CCOCC2)cc2c(=O)n3ccccc3nc21	3	-3	-15	4	2	18
COC(=O)[C@@H]1[C@H](CCc2ccccc2)NC(=O)N(Cc2ccccc2)[C@@H]1C	5	·	5	·	·	-6
COc1cc(/C=C2/C(=O)NN(c3ccc(Cl)cc3)C2=O)cc(Br)c1O	16	9.7*	53	20	-4	0
Cc1c(NC(=O)CSc2nc(N)cc(N)n2)c(=O)n(-c2ccccc2)n1C	3	·	-9	·	·	·
Cc1nc2c(O)cccc2cc1CO	14	-4	-3	36*	-3	-8
C=C(C)[C@@H]1CCC2(C(=O)O)CC[C@]3(C)[C@H](CC[C@@H]4[C@@]5(C)CCC(=O)C(C)(C)[C@@H]5CC[C@]43C)[C@@H]12 (stereo partly drawn)	23	-3	-10	37	-2	26
CC1CCN(S(=O)(=O)c2cccc(S(=O)(=O)N3CCOCC3)c2)CC1	-4	5.4*	3	36	-2	-5
O=c1c2cc(Cl)ccc2nc(-c2ccccc2)n1O	40	-2	5	-27	0	2
CCCCCC1(C)NC(=S)N(c2ccccc2)N1 (stereo not drawn)	10	-4	300*	-2	-4	-1
CC1CN(S(=O)(=O)c2cccc(C(=O)NCc3ccco3)c2)CC(C)O1 (stereo not drawn)	13	·	1	·	·	·
Cc1ccc(-c2noc(COc3ccccc3C)n2)cc1	19	-1	·	-7	-1	?
CSC(=NCCCN1CCOCC1)NS(=O)(=O)c1cccs1	-12	-3	·	32*	-3	16
CCOC(=O)C1CCN(S(=O)(=O)c2ccc3[nH]c4c(c3c2)CCCC4)CC1	13	1	14	12	8.1*	13
